Hits are enriched below; roughly 3.1% of the tested compounds scored in any of these assays.
CHO parental Ca = ATP-evoked calcium signal inhibitors, parental CHO, primary screen, counter-screen for OX1R antagonist project, cell-based, fluorescence, Fluo-8 calcium dye; inhibition, % at 5.6 µM; parental CHO-K1, ATP-induced calcium, Fluo-8 fluorescence; hit rate 0.63% among 330,000;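 active means inhibition above that plate's mean sample inhibition plus 3 SD, cut at about 26% in these data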
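Material: parental CHO cells / Compound: single nominal dose of 5.6 µM per compound / Signal: Fluo-8 fluorescence / Replicates: singlicate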
OX1R antag-1 = antagonists of human orexin 1 receptor (OX1R); OX1R-expressing cells, FRET antagonist read-out; hit rate 1.8% among 330,000; AID 485270, 2010; Orexin/Hypocretin receptor type 1 (Homo sapiens), O43613; inhibition, % at 6.6 µM; in the data active means inhibition mostly above about 38%, no sharp cut-off; inactive means mostly below about 40%
GalR3 antag = GalR3 antagonists in HEK293 cells, primary screen, cell-based, fluorescence readout; Galanin receptor type 3 (Homo sapiens), O60755; HEK293 GalR3-CNG cAMP membrane potential fluorescence; galR3 body fused to GalR1 C-terminus; inhibition, % at 3 µM; hit rate 0.44% among 360,000;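 active means inhibition above the screen-wide average plus 3 SD, cut at about 13% in these data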;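 further: forskolin and galanin both at EC90 stimulate the cells; cAMP rise reported by CNG channel membrane potential dye signal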
Target sequence (O60755 1-299 limits assumed): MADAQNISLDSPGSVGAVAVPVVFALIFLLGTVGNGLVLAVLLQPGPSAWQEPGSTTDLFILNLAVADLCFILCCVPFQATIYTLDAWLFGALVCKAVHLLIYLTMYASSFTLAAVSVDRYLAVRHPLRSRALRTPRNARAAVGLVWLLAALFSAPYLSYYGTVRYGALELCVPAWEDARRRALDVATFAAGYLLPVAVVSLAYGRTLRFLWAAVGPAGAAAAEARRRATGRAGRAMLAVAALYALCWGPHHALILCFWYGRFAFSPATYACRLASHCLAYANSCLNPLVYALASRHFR
GPR7 antag = GPR7 receptor antagonists, primary screen, cell-based, fluorescence, single concentration; GPR7-expressing cells, fluorescence antagonist assay; inhibition, % at 4.4 µM; hit rate 1.1% among 290,000; in the data active means inhibition above about 16%, passing the limit was not always enough;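 further: cells stimulated with the agonist NPW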
Target sequence (P48145 whole entry, looked up): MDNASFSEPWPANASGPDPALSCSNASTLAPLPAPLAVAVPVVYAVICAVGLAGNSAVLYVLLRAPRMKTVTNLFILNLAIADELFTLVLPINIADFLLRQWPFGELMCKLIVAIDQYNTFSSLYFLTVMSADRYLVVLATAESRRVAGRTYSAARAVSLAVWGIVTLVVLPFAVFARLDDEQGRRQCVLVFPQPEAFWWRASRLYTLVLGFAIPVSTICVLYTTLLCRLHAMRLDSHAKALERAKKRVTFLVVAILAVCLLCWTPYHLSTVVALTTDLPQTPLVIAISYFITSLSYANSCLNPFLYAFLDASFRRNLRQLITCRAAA
OX1R antag-2 = OX1R (HCRTR1) antagonists, primary screen, fluorescence, CHO/OX1R cells, Fluo-8 calcium, orexin A | Fluo-8 calcium fluorescence | hit rate 0.43% among 330,000 | Orexin/Hypocretin receptor type 1 (Homo sapiens), O43613 | inhibition, % at 5 µM;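 active means inhibition above its plate's threshold, mean inhibition of all tested compounds on the plate plus 3 SD, cut at about 37% in these data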
Numbers stand for hits; . = inactive; / = no result given.

SMILES	CHO parental Ca	OX1R antag-1	GalR3 antag	GPR7 antag	OX1R antag-2
COc1ccc(COn2c(=O)c(C)[n+]([O-])c3ccccc32)cc1OC	.	.	.	.	.
O=C(Nc1ccc([N+](=O)[O-])cc1Cl)c1cccc([N+](=O)[O-])c1	/	/	.	/	/
Cc1ccc2c(c1)CCCN2S(=O)(=O)c1cccc(C(=O)Nc2ccccc2C(=O)O)c1	.	58	.	.	.
Cc1cc(N2CCCC2=O)cc(C)c1S(=O)(=O)NCCOc1ccc(C(C)(C)C)cc1	40.6	70.3	.	.	67.0
CC1Cc2cc(S(=O)(=O)N3CCCCC3C)ccc2N1C(=O)C1CCC1 (stereo not given)	.	.	.	.	.
Cc1c(Cl)ccc2c(C(=O)NCCN3CCCCC3)cc(-c3ccccn3)nc12	.	.	.	.	.
Oc1ccc2ccccc2c1CN1CCCC1	.	.	.	.	.
CCOC(=O)C1=NOC2(C1)C(=O)Nc1ccc(OC)cc12 (stereo not given)	/	/	.	/	/
CCN(CC)CCNc1ncnc2c1[nH]c1ccc(OC)cc12	.	.	/	.	.
COc1ccc(/C=N/Nc2nnc(C)n2N)cc1OC(C)=O	.	56	.	.	.
CNC(=O)/C(C#N)=c1\s/c(=C/C(=O)OC)c(=O)n1-c1ccccc1	.	69	.	.	.
O=C(CN1CCOCC1)NNc1c2ccccc2nc2ccccc12	.	.	.	.	.
O=C(CSc1nc(-c2cccs2)cc(C(F)(F)F)n1)NCc1ccco1	.	.	.	.	.
CN(C)c1nc(SCc2ccc(Cl)cc2)nc2c1CCCC2	.	.	.	.	.
Cc1cc(C(C)(C)C)oc1C(=O)N(CC(=O)NC1CCCC1)Cc1ccccc1	.	.	.	.	.
CC1(C(=O)NS(=O)(=O)c2ccccc2)CCN1C(=O)CCc1ccc(Cl)cc1Cl (stereo not given)	/	/	.	/	/
CCN(CC(=O)Nc1ccc(C(C)=O)cc1)CC(=O)Nc1cccc(OC)c1	.	.	.	.	.
CSc1cccc(NC(=O)CN(C)S(=O)(=O)c2ccc(C)cc2)c1	.	78	.	.	51
COc1cccc(/C=N/NC(=O)C(=O)NCc2ccco2)c1O	.	41	.	.	.
O=C(N/N=C/c1ccc([N+](=O)[O-])s1)C(O)c1ccccc1 (stereo not given)	.	56.1	.	.	.
CC(NC(=O)CN(C)Cc1cccc(Cl)c1)c1ccccc1 (stereo not given)	.	.	.	.	.
CCC(=O)NC(Nc1sc2c(c1C(=O)OC)CCCC2)(C(F)(F)F)C(F)(F)F	45.6	.	.	.	.
Cc1ccc(/C=N/n2c(C3CCCCC3)n[nH]c2=S)cc1	42.8	.	.	.	.
O=C1C=C(c2ccc(Cl)c(C(F)(F)F)c2)C[C@@H](c2ccc3c(c2)OCO3)C1	.	.	.	/	.
COc1ccc(N2C(=O)c3cccc4cccc(c34)C2=O)cc1	.	.	.	.	.
SMILES	CHO parental Ca	OX1R antag-1	GalR3 antag	GPR7 antag	OX1R antag-2
CC(=O)Nc1ccc(SC[C@H](Cc2ccccc2)N2CC[C@@H](C(C)(C)C)CCC2=O)cc1	.	.	.	/	.
CC(C)NC(=O)N(C)C[C@@H]1Oc2ncc(-c3cccc(C#N)c3)cc2C(=O)N([C@H](C)CO)C[C@@H]1C	/	/	.	/	/
COc1cccc(/C=N/NC(=O)CSCC(=O)Nc2ccccc2)c1O	.	59	.	.	.
CCOC(=O)N/N=C/c1cn(CCCOc2ccc(C)cc2)c2ccccc12	.	.	.	.	.
N#C/C(=C/c1ccncc1)c1nc2ccccc2s1	44	.	.	.	51
Cc1ccc(S(=O)(=O)N2CCN(Cc3cccc(F)c3)CC2)cc1	.	.	.	/	.
CCOCCCNC(=O)CN1C(=O)/C(=C/c2ccccc2C)Sc2ccccc21	.	.	.	.	.
CCN(CC)c1ccc2cc(C(=O)c3cccs3)c(=O)oc2c1	/	/	.	/	/
CCn1c(SCC(=O)NCc2ccc3c(c2)OCO3)nnc1-c1cccs1	.	.	.	.	.
c1cncc(-c2csc(-c3cccnc3)n2)c1	.	.	.	.	.
CC(=O)c1ccc(S(=O)(=O)N2CCN(C(=O)C3CCCC3)CC2)cc1	.	.	.	.	.
Cc1c(Cl)cnc(NC(=O)COC(=O)c2ccc([N+](=O)[O-])s2)c1Cl	.	63	.	.	.
Cc1cccc(C(=O)NCC(=O)N2CCN(S(=O)(=O)c3cc(C)ccc3C)CC2)c1	.	.	.	/	.
Cc1ccc(C(=O)O)cc1NC(=O)C1CCCN1S(=O)(=O)c1cccc2nsnc12 (stereo not given)	.	51.5	.	.	.
O=C(CN1CCN(c2ccc([N+](=O)[O-])cc2Cl)CC1)N1CCOCC1	.	.	.	.	.
CCCc1cc(=O)n2[nH]c(Cc3ccccc3)nc2n1	.	.	.	17.6	.
O=[N+]([O-])c1c(Nc2ccccc2)ccc2nonc12	.	64	.	.	.
COc1cccc2cc(C(=O)NCC3CCCO3)c(=O)oc12 (stereo not given)	.	77	.	.	.
CC(C)CN(C(=O)COC(=O)c1ccc([N+](=O)[O-])o1)C1CCS(=O)(=O)C1 (stereo not given)	.	75	.	.	.
Cc1ccc(S(=O)(=O)NNC(=O)Nc2ccc(Cl)c(Cl)c2)cc1	.	194	.	.	.
COCCN1Cc2cc(C(=O)OC)c3c(c2C1=O)c1cc(OC)ccc1n3C(=O)c1ccccc1	/	/	.	/	/
Cc1ccc(N(CC(=O)NC(C)c2ccccc2)S(=O)(=O)c2c(C)noc2C)cc1 (stereo not given)	.	52	.	.	.
COc1cc(OC)c(-c2c3cc(O)c(=O)cc-3oc3cc(O)c(O)cc23)cc1OC	74	.	.	.	105
COc1cccc(CNC(=O)CN(c2cc(C)cc(C)c2)S(=O)(=O)c2c(C)noc2C)c1	.	46	.	.	.
O=C(c1cc2sccc2n1Cc1ccccc1)N1CCN(c2nc3ccccc3s2)CC1	35	.	.	.	.
SMILES	CHO parental Ca	OX1R antag-1	GalR3 antag	GPR7 antag	OX1R antag-2
CS(=O)(=O)c1ccc(-c2sc3ccccc3c2C(=O)NCCCN2CCOCC2)cc1	.	.	.	/	.
Cc1ccc(-c2nn(-c3ccccc3)cc2C(=O)OCC(=O)Nc2ncc(Cl)cc2Cl)cc1	.	.	.	.	.
O=C(c1ccccc1Cl)N1CCNCC1	.	.	.	.	.
O=S(=O)(c1ccc(NC(=S)N/N=C/c2ccc(O)c(O)c2)cc1)N1CCOCC1	.	.	.	.	.
O=C1c2cccc3cccc(c23)C(=O)N1c1cccnc1	.	48.1	.	.	.
Nc1ccc(C(=O)N2CCN(S(=O)(=O)c3ccc(Br)cc3)CC2)cc1[N+](=O)[O-]	.	.	.	/	.
CCCC(=O)Nc1cc2c3c(c1)CCN3C(=O)CC2	.	.	.	.	.
CCCCOCCCNC(=O)C[C@@H]1C[C@@]2(C(=O)OCC)CCCC=C2N(Cc2ccco2)C1=O	/	/	.	/	/

From PubChem BioAssay
